Here are results for 1 compound from ChEMBL document CHEMBL1144684, “Evaluation of a series of naphthamides as potent, orally active vascular endothelial growth factor receptor-2 tyrosine kinase inhibitors” (J Med Chem, 2008).

Structures are written as SMILES.

The target in series [1] is Angiopoietin-1 receptor (Homo sapiens, UniProt Q02763). In words: Inhibition of Tie2.
For series [2], the target named is Vascular endothelial growth factor receptor 2 (Homo sapiens, UniProt P35968).
Series [3] is described as follows: Oral bioavailability in cynomolgus monkey at 2 mg/kg. The series is classed as ADME, organism-based, Macaca fascicularis. Conditions: in vivo. In short, it runs like this: (§1)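 Oral suspension dosing; vehicles: mouse 10 mg/kg in OraPlus, dog 0.5 mg/kg in 1% Tween-80/2% HPMC/97% water, cynomolgus monkey 2 mg/kg.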
Series [4] concerns the target Tyrosine-protein kinase Lyn (Homo sapiens, UniProt P07948). In words: Inhibition of Lyn.
A short description of series [5]: Oral bioavailability in mouse at 10 mg/kg. The series is classed as ADME, organism-based. As to conditions: in vivo. In short, it runs like this:
as §1

Series [6] relates to Liver microsomes. In words: Metabolic stability assessed as covalent binding in presence of NADPH and GSH in human liver microsomes at 10 uM after 1 hr. The series is classed as ADME, Microsome. In short, it runs like this:
(§2)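 14C-labelled compound at 10 µM with human or rat liver microsomes (1 mg/mL) in 0.1 M potassium phosphate pH 7.4, with or without 1 mM NADPH and 1 mM glutathione, 60 min; quenched with ice-cold acetonitrile. Pellet washed with 80% methanol and ethanol/ether, solubilized, protein by BCA, radioactivity by scintillation counting.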
Background: Microsomes from liver hold many membrane-bound enzymes, among them those of drug oxidation.

For series [7], the system named is Liver microsomes. Briefly: Metabolic stability assessed as covalent binding in absence of NADPH in human liver microsomes at 10 uM after 1 hr. The series is classed as ADME, Microsome. In short, it runs like this: as §2
Series [8] has as its system HT-29. In words: Antitumor activity in human HT29 cell xenografted CD1 nu/nu mouse assessed as inhibition of tumor growth at 30 mg/kg, po qd for 14 days. Conditions: HT-29, 336 h, read-out: TGI. The series is classed as functional. The gist of the method: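 Female CD-1 nu/nu mice, 4–8 weeks, implanted sc in hind flank with 1 × 10^7 HT29 (DMEM high glucose, 5% FBS) or Calu-6 (RPMI 1640, 10% FBS) cells; treatment began at 13–14 days (~300 mm3). Methanesulfonate salt given po qd in OraPlus for 14 days; caliper volumes twice weekly; n = 10/group; RMANOVA with Scheffé test.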
Background: A xenograft is tissue or cells of one species grown in another, often human tumour cells in immunodeficient mice.

Series [9] is described as follows: Half life in mouse at 10 mg/kg, po. The series is classed as ADME, organism-based. The arrangement: dose 10 mg/kg, route oral. Conditions: in vivo. The gist of the method:
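Compound given iv and po as single doses; vehicles: mouse iv PEG 400, po OraPlus; dog iv DMSO, po 1% Tween-80/2% HPMC/97% water; cynomolgus iv propylene glycol, po suspension.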

Sequence of Tyrosine-protein kinase Lyn (P07948 whole entry): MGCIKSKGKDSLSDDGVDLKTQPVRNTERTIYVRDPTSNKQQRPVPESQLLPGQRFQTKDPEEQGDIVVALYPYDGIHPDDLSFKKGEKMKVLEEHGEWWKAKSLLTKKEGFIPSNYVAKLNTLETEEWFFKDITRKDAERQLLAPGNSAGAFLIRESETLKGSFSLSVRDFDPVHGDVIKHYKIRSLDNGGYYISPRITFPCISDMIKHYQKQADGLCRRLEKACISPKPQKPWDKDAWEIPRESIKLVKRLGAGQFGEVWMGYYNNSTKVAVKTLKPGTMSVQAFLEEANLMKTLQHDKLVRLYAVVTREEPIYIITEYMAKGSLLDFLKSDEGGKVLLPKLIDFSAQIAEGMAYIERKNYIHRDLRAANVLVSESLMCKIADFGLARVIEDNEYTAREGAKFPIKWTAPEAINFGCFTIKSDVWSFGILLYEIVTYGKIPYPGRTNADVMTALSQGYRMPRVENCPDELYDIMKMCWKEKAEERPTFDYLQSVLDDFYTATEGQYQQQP
Sequence of Vascular endothelial growth factor receptor 2 (P35968 whole entry): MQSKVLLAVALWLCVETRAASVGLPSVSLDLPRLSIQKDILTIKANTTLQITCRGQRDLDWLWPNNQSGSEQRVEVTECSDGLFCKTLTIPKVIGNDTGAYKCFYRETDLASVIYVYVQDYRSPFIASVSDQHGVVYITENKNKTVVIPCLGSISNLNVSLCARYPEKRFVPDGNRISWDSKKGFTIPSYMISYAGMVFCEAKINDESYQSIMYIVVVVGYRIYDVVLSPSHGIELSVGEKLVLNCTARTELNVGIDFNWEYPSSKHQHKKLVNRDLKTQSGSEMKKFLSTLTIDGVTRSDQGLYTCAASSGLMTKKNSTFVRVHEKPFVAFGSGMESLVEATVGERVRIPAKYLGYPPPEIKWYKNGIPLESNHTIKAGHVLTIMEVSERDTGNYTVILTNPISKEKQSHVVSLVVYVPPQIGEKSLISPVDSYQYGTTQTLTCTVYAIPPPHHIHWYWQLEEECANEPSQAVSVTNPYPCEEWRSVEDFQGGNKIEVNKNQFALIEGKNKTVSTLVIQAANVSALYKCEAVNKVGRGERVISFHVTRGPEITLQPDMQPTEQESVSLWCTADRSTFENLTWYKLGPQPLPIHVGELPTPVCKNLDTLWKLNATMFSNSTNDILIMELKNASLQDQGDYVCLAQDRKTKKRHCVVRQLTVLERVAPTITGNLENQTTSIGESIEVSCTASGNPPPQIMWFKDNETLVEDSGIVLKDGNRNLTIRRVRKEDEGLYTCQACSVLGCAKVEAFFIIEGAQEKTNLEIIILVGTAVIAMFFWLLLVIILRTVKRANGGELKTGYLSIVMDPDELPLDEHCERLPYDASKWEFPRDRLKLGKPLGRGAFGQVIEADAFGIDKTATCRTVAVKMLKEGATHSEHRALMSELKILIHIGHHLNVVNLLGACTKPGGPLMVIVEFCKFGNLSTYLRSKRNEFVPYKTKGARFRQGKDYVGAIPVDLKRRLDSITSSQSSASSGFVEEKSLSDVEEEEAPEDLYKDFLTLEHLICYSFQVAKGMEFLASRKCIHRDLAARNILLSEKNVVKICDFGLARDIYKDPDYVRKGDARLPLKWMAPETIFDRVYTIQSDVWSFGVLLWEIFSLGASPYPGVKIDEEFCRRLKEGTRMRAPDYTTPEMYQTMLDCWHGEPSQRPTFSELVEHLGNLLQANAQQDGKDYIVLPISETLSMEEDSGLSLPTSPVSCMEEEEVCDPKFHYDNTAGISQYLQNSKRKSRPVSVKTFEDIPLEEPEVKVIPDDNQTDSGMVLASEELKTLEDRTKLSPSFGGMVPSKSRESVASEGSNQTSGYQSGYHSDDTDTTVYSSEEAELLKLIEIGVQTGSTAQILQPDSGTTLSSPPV
Sequence of Angiopoietin-1 receptor (Q02763 whole entry): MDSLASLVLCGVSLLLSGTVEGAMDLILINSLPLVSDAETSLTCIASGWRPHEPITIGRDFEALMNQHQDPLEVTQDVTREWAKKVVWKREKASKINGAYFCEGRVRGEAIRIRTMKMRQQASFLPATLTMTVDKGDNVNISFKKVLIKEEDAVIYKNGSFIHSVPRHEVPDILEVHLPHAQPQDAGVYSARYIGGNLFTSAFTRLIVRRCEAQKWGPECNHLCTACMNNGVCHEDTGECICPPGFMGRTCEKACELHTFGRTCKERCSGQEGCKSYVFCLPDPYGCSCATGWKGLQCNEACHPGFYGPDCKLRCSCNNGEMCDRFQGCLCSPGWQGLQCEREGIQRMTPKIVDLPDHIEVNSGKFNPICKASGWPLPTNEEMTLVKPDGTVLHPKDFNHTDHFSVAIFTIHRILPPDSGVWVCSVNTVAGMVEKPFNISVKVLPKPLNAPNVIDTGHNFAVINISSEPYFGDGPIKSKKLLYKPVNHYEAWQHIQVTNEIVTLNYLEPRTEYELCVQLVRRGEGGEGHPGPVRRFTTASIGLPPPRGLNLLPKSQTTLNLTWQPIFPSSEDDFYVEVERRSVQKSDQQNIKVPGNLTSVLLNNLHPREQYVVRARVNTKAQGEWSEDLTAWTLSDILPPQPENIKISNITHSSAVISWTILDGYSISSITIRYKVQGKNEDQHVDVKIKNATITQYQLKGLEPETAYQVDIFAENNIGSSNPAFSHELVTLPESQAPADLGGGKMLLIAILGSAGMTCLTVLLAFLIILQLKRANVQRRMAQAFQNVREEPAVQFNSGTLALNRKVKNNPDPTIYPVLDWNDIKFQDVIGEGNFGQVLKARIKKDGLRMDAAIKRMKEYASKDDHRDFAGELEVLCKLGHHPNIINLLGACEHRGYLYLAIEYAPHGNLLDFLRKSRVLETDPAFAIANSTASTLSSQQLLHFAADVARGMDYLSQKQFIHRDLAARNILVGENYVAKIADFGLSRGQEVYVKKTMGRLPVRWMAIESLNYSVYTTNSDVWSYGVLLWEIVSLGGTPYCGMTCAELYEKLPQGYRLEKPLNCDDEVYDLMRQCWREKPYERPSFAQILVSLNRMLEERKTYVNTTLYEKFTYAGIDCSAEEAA

On to `COc1cc2nccc(Oc3ccc4c(C(N)=O)cccc4c3)c2cc1OC`, for which the IC50 (commonly the concentration that inhibits the measured activity by half) in [1] is 25000 nM; in series [2], 0.9 nM; in [4] it was 88 nM. Also, the values for the bioavailability in [3] and in series [5] were 51% and 39%, respectively. The Stability in series [6] stood at 3.2 pmol/mg/h; in series [7], 14 pmol/mg/h. Further, the inhibition in vivo at 30 mg/kg in [8] is 94%. The half-life (in general, the time in which the quantity being followed falls by half) in [9] is 5.6 h.
